In the library only some 4% were active in any assay of this set; here they are far more common.
TAAR1 ag: agonists of human TAAR1; activation, % at 3 µM; hit rate 0.99% among 360,000; CHO RD-HGA16 TAAR1, Fluo-8 calcium fluorescence; vehicle wells 0%, saturating PEA agonist 100%; Q96RJ0;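 active = activation above the mean activation of all test compounds in the run plus 3 SD, cut at about 38% in these data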
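Test system: RD-HGA16 (CHO) cells co-expressing Gα16 and hTAAR1 | Doses: Single dose, 3 µM | Schedule: 17-24 h seeding, 75 min 37 °C dye, 30 min RT | Evaluation: % activation from peak over basal fluorescence ratio, DMSO-to-PEA scaled | Technique: Kinetic Fluo-8 calcium fluorescence | Benchmarks: Low control DMSO, high control PEA (EC100)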
OX1R antag-1: human HCRTR1 antagonism. O43613. CHO/OX1R cells, Fluo-8 calcium fluorescence, orexin A. inhibition, % at 5 µM. hit rate 0.43% among 330,000. AID 434989;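 active = inhibition above its plate's threshold, mean inhibition of all tested compounds on the plate plus 3 SD, cut at about 37% in these data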
TAAR1 antag: human TAAR1 antagonism | Q96RJ0 | CHO RD-HGA16 TAAR1, Fluo-8 calcium fluorescence, antagonist | inhibition, % at 3 µM | hit rate 1.5% among 360,000 | AID 624466;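 active = inhibition above a per-plate cutoff, the mean inhibition of test compounds on that plate plus 3 SD, cut at about 49% in these data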
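Assay system: RD-HGA16 CHO cells with stable hTAAR1 and Gα16 / Reagent: EC80 β-phenethylamine stimulus / Doses: 3 µM, single point / Timing: dye loading 75 min at 37 °C, then 30 min room temperature / Measured by: Fluo-8 intracellular calcium dye fluorescence, real-time kinetic reads / Controls: vehicle wells and EC80 agonist wells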
NTR1 ag: activates human neurotensin receptor 1. activation, % at 20 µM. P30989. hit rate 0.17% among 330,000. NTR1-U2OS beta-arrestin-GFP spot imaging, agonist mode;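 active = activation at or above 40% of the spot to cytoplasm intensity ratio, with at least 20 cells analyzed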
Target sequence (P30989 whole entry, looked up): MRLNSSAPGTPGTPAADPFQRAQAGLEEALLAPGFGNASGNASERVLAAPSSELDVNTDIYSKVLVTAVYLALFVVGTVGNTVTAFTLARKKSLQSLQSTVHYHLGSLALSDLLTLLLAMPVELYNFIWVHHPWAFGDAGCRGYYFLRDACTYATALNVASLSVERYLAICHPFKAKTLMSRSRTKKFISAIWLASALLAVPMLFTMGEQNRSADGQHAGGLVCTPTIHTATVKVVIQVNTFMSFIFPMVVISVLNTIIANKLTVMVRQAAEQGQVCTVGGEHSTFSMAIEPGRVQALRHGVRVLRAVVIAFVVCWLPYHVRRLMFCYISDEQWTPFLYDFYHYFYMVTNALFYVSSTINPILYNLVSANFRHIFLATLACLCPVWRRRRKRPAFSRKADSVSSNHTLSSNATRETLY
CHO parental Ca: counter-screen: ATP calcium response change in parental CHO cells | hit rate 0.63% among 330,000 | inhibition, % at 5.6 µM | parental CHO-K1, ATP-induced calcium, Fluo-8 fluorescence;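 active = inhibition above that plate's mean sample inhibition plus 3 SD, cut at about 26% in these data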
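Test system: untransfected parental CHO cell line; also added: ATP stimulus; dosing: 5.6 µM, single dose; signal: calcium-sensitive Fluo-8 fluorescence; measure: percent inhibition of ATP-evoked calcium rise, normalized to controls; benchmarks: low control ATP plus DMSO, high control DMSO only; replication: one well per compound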
OX1R antag-2: antagonists of human orexin 1 receptor (OX1R); inhibition, % at 6.6 µM; AID 485270; O43613; OX1R-expressing cells, FRET antagonist read-out; hit rate 1.8% among 330,000; in the data active = inhibition mostly above about 38%, no sharp cut-off; inactive = mostly below about 40%
A number is an active result.

What do the screens show for `CC(=O)c1ccc(NC(=O)c2cccc(NC(=O)c3ccccc3)c2)cc1`?
TAAR1 ag: inactive; OX1R antag-1: inactive; TAAR1 antag: 50.2; NTR1 ag: inactive; CHO parental Ca: inactive; OX1R antag-2: inactive

What do the screens show for `Cc1cc(N2CCN(C(=O)OC(C)(C)C)C[C@@H]2C)ccc1Br`?
TAAR1 ag: inactive; TAAR1 antag: inactive

What do the screens show for `O=C1OC(c2ccc3c(c2)OCO3)N(C(=O)c2ccc(Cl)c(Cl)c2)c2ccccc21` (stereo not drawn)?
TAAR1 ag: inactive; OX1R antag-1: inactive; TAAR1 antag: inactive; NTR1 ag: inactive; CHO parental Ca: inactive; OX1R antag-2: 76.2

What do the screens show for `CCOC(=O)C1=CCN(S(=O)(=O)c2ccccc2Br)C1c1ccc(Cl)cc1` (stereo not drawn)?
TAAR1 ag: inactive; TAAR1 antag: inactive

What do the screens show for `O=C(CC(NC(=O)OCc1ccccc1)C(=O)O)OCc1ccccc1` (stereo not drawn)?
TAAR1 ag: inactive; OX1R antag-1: inactive; TAAR1 antag: inactive; NTR1 ag: inactive; CHO parental Ca: inactive; OX1R antag-2: inactive

How did Cc1nc2ccc(NC(=O)c3ccc(Cl)s3)cc2s1 do in these assays?
TAAR1 ag: inactive; OX1R antag-1: inactive; TAAR1 antag: inactive; NTR1 ag: inactive; CHO parental Ca: 33; OX1R antag-2: 48

Results for COc1ccc(OC)c(NC(=O)C(=O)NNC(=O)C23CC4CC(CC(C4)C2)C3)c1 ?
TAAR1 ag: 53.7; OX1R antag-1: inactive; TAAR1 antag: inactive; NTR1 ag: inactive; CHO parental Ca: inactive; OX1R antag-2: inactive

Results for COc1ccccc1NC(=O)CSc1nc2ccccc2c(=O)n1C ?
TAAR1 ag: inactive; OX1R antag-1: inactive; TAAR1 antag: inactive; NTR1 ag: inactive; CHO parental Ca: 49.8; OX1R antag-2: 48.3

What do the screens show for `NS(=O)(=O)c1ccc(CCNS(=O)(=O)c2ccc(Cl)s2)cc1`?
TAAR1 ag: inactive; OX1R antag-1: inactive; TAAR1 antag: inactive; NTR1 ag: inactive; CHO parental Ca: inactive; OX1R antag-2: inactive

How did CCN1CCN(c2cc(N3CCN(C(=O)c4ccco4)CC3)c3c4c(onc24)-c2ccccc2C3=O)CC1 do in these assays?
OX1R antag-1: inactive; NTR1 ag: inactive; CHO parental Ca: inactive; OX1R antag-2: 69.0

How did C[C@@H]1Cn2cnc(C(=O)N3CCN(C(=O)OC(C)(C)C)CC3)c2C(=O)N1 do in these assays?
TAAR1 ag: inactive; TAAR1 antag: inactive

What do the screens show for `Cc1cc(C)n2nc(/C(C#N)=C/c3ccccn3)c(C#N)c2n1`?
TAAR1 ag: inactive; OX1R antag-1: inactive; TAAR1 antag: inactive; NTR1 ag: inactive; CHO parental Ca: 43; OX1R antag-2: inactive

Results for COc1cc(OC)c2c(=O)cc(-c3ccccc3)oc2c1 ?
TAAR1 ag: inactive; OX1R antag-1: inactive; TAAR1 antag: inactive; NTR1 ag: inactive; CHO parental Ca: inactive; OX1R antag-2: 44

How did CCOC(=O)C1=C(COC(=O)[C@@H](NC(=O)c2cccc(C)c2)C(C)C)NC(=O)NC1C (stereo partly drawn) do in these assays?
TAAR1 ag: inactive; OX1R antag-1: inactive; TAAR1 antag: inactive; NTR1 ag: inactive; CHO parental Ca: inactive; OX1R antag-2: inactive

Results for CC(C(=O)Nc1cc(Cl)cc(Cl)c1)N1CCCC1 (stereo not drawn) ?
TAAR1 ag: inactive; OX1R antag-1: inactive; TAAR1 antag: inactive; NTR1 ag: inactive; CHO parental Ca: inactive; OX1R antag-2: inactive

What do the screens show for `CCC(=O)c1ccc(OCC(=O)Nc2cccc(S(=O)(=O)N(C)c3ccccc3)c2)cc1`?
TAAR1 ag: inactive; OX1R antag-1: 77; TAAR1 antag: 76; NTR1 ag: inactive; CHO parental Ca: 44; OX1R antag-2: 27

How did NCc1ccc(OCCCN2CCC(C(O)(C3=CCCC3)c3ccccc3)CC2)cc1 (stereo not drawn) do in these assays?
TAAR1 ag: inactive; TAAR1 antag: inactive

How did CCOCCn1ccc2c(OCC(=O)Nc3ccccc3OC)cccc2c1=O do in these assays?
TAAR1 ag: inactive; OX1R antag-1: inactive; TAAR1 antag: 58.3; NTR1 ag: inactive; CHO parental Ca: inactive; OX1R antag-2: inactive

How did CCCc1c(-c2ccccc2F)ncn1CCc1ccccc1OC do in these assays?
TAAR1 ag: inactive; TAAR1 antag: inactive

Results for CCn1c(O)c(N=NC(=O)CNC(=O)/C=C/c2ccco2)c2ccccc21 ?
TAAR1 ag: inactive; OX1R antag-1: inactive; TAAR1 antag: inactive; NTR1 ag: inactive; CHO parental Ca: inactive; OX1R antag-2: 36

What do the screens show for `O=C(Nc1ccc(O)cc1)/C(=C\C=C\c1ccccc1)NC(=O)c1ccccc1`?
TAAR1 ag: inactive; OX1R antag-1: inactive; TAAR1 antag: 50; NTR1 ag: inactive; CHO parental Ca: inactive; OX1R antag-2: inactive

How did O=[N+]([O-])c1cc2c(cc1/C=N/n1cnnc1)OCO2 do in these assays?
TAAR1 ag: inactive; OX1R antag-1: inactive; TAAR1 antag: inactive; NTR1 ag: inactive; CHO parental Ca: inactive; OX1R antag-2: 76.6

What do the screens show for `COC(=O)c1cc2c(c3c4cc(OC)ccc4n(S(=O)(=O)c4ccccc4)c13)C(=O)N(C)C2`?
TAAR1 ag: inactive; TAAR1 antag: inactive

What do the screens show for `Cc1ccc(C(=O)Nc2cc([N+](=O)[O-])ccc2C)cc1`?
TAAR1 ag: inactive; OX1R antag-1: inactive; TAAR1 antag: inactive; NTR1 ag: inactive; CHO parental Ca: inactive; OX1R antag-2: inactive

Results for CC(CNC(=O)Cn1ccc2cc(S(=O)(=O)N3CCCC3)ccc21)c1ccccc1 (stereo not drawn) ?
TAAR1 ag: inactive; OX1R antag-1: inactive; TAAR1 antag: inactive; NTR1 ag: inactive; CHO parental Ca: inactive; OX1R antag-2: 42.8

How did Cc1cc(C=O)c(C)n1-c1ccc(N2CCCCC2)c([N+](=O)[O-])c1 do in these assays?
TAAR1 ag: inactive; OX1R antag-1: inactive; TAAR1 antag: inactive; NTR1 ag: inactive; CHO parental Ca: inactive; OX1R antag-2: inactive

What do the screens show for `Cc1ccc(C)c(S(=O)(=O)N2CCCCC2CCNC(=O)C(=O)NC2CC2)c1` (stereo not drawn)?
TAAR1 ag: inactive; OX1R antag-1: inactive; TAAR1 antag: inactive; NTR1 ag: inactive; CHO parental Ca: inactive; OX1R antag-2: 35

Results for O=C(Nc1ccc(Cl)cc1)Nc1ccccc1NS(=O)(=O)c1cccs1 ?
TAAR1 ag: inactive; OX1R antag-1: inactive; TAAR1 antag: inactive; NTR1 ag: inactive; CHO parental Ca: inactive; OX1R antag-2: 60

Screening results: PubChem, several laboratories
